The values that follow come from PubChem BioAssay.

The term inhibition denotes the change of the read-out against control, counted positive when it falls.

Structures are written as SMILES. Calls of active or inactive are those of the source.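 The calls were made as follows, unless noted: active = inhibition of the reporter signal at or above 50%; inactive = inhibition below 50%.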

Test [1] is described as follows: inhibitors of TNFa-induced NFkB p65 translocation, primary screen, imaging, HUVEC, MLSMR starter and 10KST1 sets (AID 438;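 active = inhibition above 20% together with a positive visual image hit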;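 also: compound added about 3h40 before a 20 min TNFalpha stimulation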;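 as to inhibition: signal is the nuclear over cytoplasmic p65 intensity ratio per well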). The note with it: HUVEC TNFa-induced p65 nuclear translocation; cell count: measured here: nuclei count (cytotoxicity indicator), at 2.08 µM; inhibition: at 2 µM, stronger effect = higher value, 0% TNFa-plus-vehicle, 100% no-TNFa wells.
A short description of test [2]: inhibitors of mutant huntingtin aggregation, primary screen, imaging, exon1htt(103Q)mCFP cells, high-content imaging (AID 483;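 active = visual image review flags a hit and inhibition of aggregation exceeds 20%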;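 also: compound exposure lasted 3 days before fixation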;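 as to nuclei count: percent of the per-plate median nuclei count of sample wells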). The note with it: exon1htt(103Q)mCFP cell line, aggregate imaging, at 2 µM; inhibition of aggregation: stronger effect = higher value; nuclei count: measured here: cell count, toxicity.
Test [3] is described as follows: inhibitors of E-selectin induction by TNFa, primary screen, imaging, HUVEC, immunofluorescence, MLSMR starter and 10KST1 sets (AID 487;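 active = visually confirmed hit in the image check and inhibition above 20%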;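 as to inhibition: signal is fraction of cell area covered by stained E-selectin grains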;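 as to nuclei count: 100% = median nuclei count of all wells on the same plate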). The note with it: HUVEC TNFalpha-induced E-selectin immunofluorescence imaging, at 2 µM; inhibition: stronger effect = higher value; nuclei count: measured here: cell number, toxicity.
Test [4] concerns the target Voltage-gated potassium channel subunit beta-2 (Rattus norvegicus) (UniProt P62483). The test is described as follows: KvBeta enzyme negative modulators, primary screen, biochemical, NADPH fluorescence (AID 622;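 active = fluorescence slope higher than the sample average by over 3 SD, cut at about -0.22 in these data, passing the limit was not always enough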;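 also: slope of raw intensity against log time taken from 70 to 1610 s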). As to conditions: recombinant KvBeta, 4-cyanobenzaldehyde reduction, at 10 µM, stronger effect = higher value.
For test [5] the target is unchanged. As to the kind of experiment: KvBeta positive modulators, primary screen, biochemical, NADPH fluorescence (AID 623;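 active = NADPH fluorescence slope more negative than the mean of all samples by about 3 SD, 99.7% confidence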;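 also: fluorescence intensity change per second fitted from 20 to 320 s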). As to conditions: Recombinant KvBeta, NADPH fluorescence decrease slope, 10 min; at 10 µM; stronger effect = lower value.
For test [6], the target named is Muscarinic acetylcholine receptor M4 (Homo sapiens) (UniProt P08173). The test is described as follows: compounds altering M4/GIRK thallium flux, either direction, primary screen, M4 allosteric agonist project, cell-based, HEK293 M4/GIRK, BTC-AM (AID 625;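 active = fluorescence slope after compound addition differing from the mean of all tested samples at 99.7% confidence, mostly higher but some lower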;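 also: thallium influx through GIRK channels coupled to M4 in HEK293 cells with BTC-AM dye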). As to conditions: at 10 µM, actives lie on both sides. The procedure, abridged:
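Material: M4/GIRK1/GIRK2 stable HEK293 cell line. Medium: pH 7.3 thallium assay buffer. Dosing: single compound concentration, 10 µM final. Schedule: 1 h dye loading, 2 min kinetic read. Measured by: kinetic fluorescence with BTC-AM dye. Read-out: post-addition slope, 15–24 s, of baseline-normalized fluorescence. Benchmarks: carbachol and DMSO controls.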

Test [7] can be described thus: inhibitors of Sendai virus-induced IRF3 signaling, primary screen, TLR/RLR signaling modifier project, cell-based, Sendai virus stimulus, luciferase, 10K MLSCN set (AID 602276;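 active = inhibition at or above 50% at 10 µM; inactive = inhibition below 50%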;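 also: firefly luciferase from ISG56 promoter only with Renilla not read in this screen; 0% = Sendai virus plus DMSO and 100% = medium plus DMSO without virus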). The note with it: HEK293 RL24 IRF3 luciferase reporter, at 10 µM, stronger effect = higher value. In general terms: Reporter assays use an easily measured gene product as a stand-in for the process of interest.

Test [8] in a line: inhibitors of poly I:C-induced TLR3 signaling, primary screen, cell-based, poly I:C stimulus, luciferase, 10K MLSCN set (AID 602277). The note with it: HEK293-TLR3 RL24 IRF3 luciferase reporter, at 10 µM, stronger effect = higher value.

Sequence of Muscarinic acetylcholine receptor M4 (Homo sapiens) (P08173 whole entry, looked up): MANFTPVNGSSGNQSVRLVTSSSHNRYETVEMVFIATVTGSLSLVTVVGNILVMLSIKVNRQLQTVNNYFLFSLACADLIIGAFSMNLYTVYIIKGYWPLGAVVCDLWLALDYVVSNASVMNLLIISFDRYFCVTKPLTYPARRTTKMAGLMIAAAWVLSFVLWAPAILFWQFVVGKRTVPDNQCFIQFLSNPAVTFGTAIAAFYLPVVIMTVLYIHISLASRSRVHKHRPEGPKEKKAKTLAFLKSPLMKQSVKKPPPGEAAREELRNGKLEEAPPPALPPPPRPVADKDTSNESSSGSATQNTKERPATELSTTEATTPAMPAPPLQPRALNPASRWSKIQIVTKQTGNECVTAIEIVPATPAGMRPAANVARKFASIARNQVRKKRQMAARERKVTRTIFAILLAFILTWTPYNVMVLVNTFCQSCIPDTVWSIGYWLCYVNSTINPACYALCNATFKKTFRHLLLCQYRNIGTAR
Sequence of Voltage-gated potassium channel subunit beta-2 (Rattus norvegicus) (P62483 whole entry, looked up): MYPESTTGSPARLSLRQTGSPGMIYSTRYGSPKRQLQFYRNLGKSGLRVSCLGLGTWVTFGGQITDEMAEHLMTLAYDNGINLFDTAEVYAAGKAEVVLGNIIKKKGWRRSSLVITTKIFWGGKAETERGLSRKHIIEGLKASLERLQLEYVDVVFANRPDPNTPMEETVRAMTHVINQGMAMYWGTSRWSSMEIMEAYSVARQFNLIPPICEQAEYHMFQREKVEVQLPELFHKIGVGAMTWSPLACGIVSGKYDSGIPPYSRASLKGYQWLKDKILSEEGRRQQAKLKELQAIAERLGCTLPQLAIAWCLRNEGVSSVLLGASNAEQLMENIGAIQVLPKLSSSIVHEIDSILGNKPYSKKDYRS

For `O=C(Nc1ccc(Cl)cc1C(=O)Nc1ccncc1)c1ccco1`, the cell count in test [1] is 393. Besides, the inhibition in test [1] was 2.1% (inactive); in test [3], -148% (inactive); in test [7] it was 18.3% (inactive); in test [8], 28.5% (inactive). Besides, the inhibition of aggregation in test [2] is -7.4% (inactive). Besides, the results for the nuclei count in test [2] and in test [3] were 81.3% and 101%, respectively. Besides, the fluorescence slope is -0.316 (inactive) in test [4] and 0.00491 (inactive) in test [6]. Also, the NADPH fluorescence slope in test [5] was -1.2e-05 (inactive).

On to `Cc1nc(CNS(=O)(=O)c2ccc3c(c2)OCCO3)cs1`, for which the cell count in test [1] was 309. Also, the inhibition in test [1] was 0.5% (inactive); in test [3] it was 12.1% (inactive); in test [7] it was -8.22% (inactive); in test [8], -38.6% (inactive). Also, in test [2], the inhibition of aggregation is 10.1% (inactive). The nuclei count in test [2] was 106%; in test [3], 110%. Moreover, the fluorescence slope is -0.568 (inactive) in test [4] and 0.00404 (inactive) in test [6]. Moreover, the NADPH fluorescence slope in test [5] was -2.7e-05 (inactive).

Take `Cc1cc(OC(=O)N2CCOCC2)cc(C)c1Cl`: the cell count in test [1] came to 309. Further, the inhibition in test [1] was -12.3% (inactive); in test [3], -50% (inactive); in test [7], -13.8% (inactive); in test [8] it was 99.2% (active). The inhibition of aggregation in test [2] was -22.3% (inactive). The nuclei count was found to be 114% in test [2] and 130% in test [3]. Moreover, the fluorescence slope is -0.444 (inactive) in test [4] and 0.00877 (inactive) in test [6]. The NADPH fluorescence slope in test [5] is 5.1e-05 (inactive).

Take `CCc1nnc(NC(=O)c2cccc(C(=O)Nc3nnc(CC)s3)n2)s1`: the cell count in test [1] was 700. Further, the inhibition is -23.3% (inactive) in test [1], -18.7% (inactive) in test [3], -5.37% (inactive) in test [7] and -13.7% (inactive) in test [8]. Also, in test [2], the inhibition of aggregation was 13.6% (inactive). Also, the nuclei count in test [2] is 120%; in test [3] it was 107%. Also, the figures for the fluorescence slope in test [4] and in test [6] were -0.398 (inactive) and 0.00556 (inactive), respectively. Besides, the NADPH fluorescence slope in test [5] was -3.4e-05 (inactive).

In the case of `COc1ccc(-c2cc(C(F)F)n3ncc(C(=O)NCC4CCCO4)c3n2)cc1` (stereo not drawn), in test [1], the cell count amounted to 244. The inhibition in test [1] is 4.7% (inactive); in test [3] it was -51% (inactive); in test [7] it was 20.7% (inactive); in test [8] it was 11.4% (inactive). In addition, the inhibition of aggregation in test [2] is -15.8% (inactive). The results for the nuclei count in test [2] and in test [3] were 78.7% and 108%, respectively. For the same molecule, the fluorescence slope was -0.000811 (active) in test [4] and 0.00542 (inactive) in test [6]. The NADPH fluorescence slope in test [5] was -2.9e-05 (inactive).

`C=C(c1ccc(O)cc1)c1ccc(O)cc1`: in test [1], the cell count is 447. In addition, the inhibition in test [1] was -0.5% (inactive); in test [3], -75% (inactive); in test [7] it was 13.9% (inactive); in test [8], 16.6% (inactive). Besides, the inhibition of aggregation in test [2] was -1.6% (inactive). The nuclei count came out at 123% in test [2] and 205% in test [3]. Also, the fluorescence slope in test [4] is -0.37 (inactive); in test [6], 0.00598 (inactive). In addition, the NADPH fluorescence slope in test [5] is 1.7e-05 (inactive).

On to `COc1cc(-c2nc(-c3cccc(C(F)(F)F)c3)no2)cc(OC)c1OC`, for which the cell count in test [1] worked out at 413. The inhibition in test [1] was 5.3% (inactive); in test [3] it was -78.2% (inactive); in test [7] it was 3.75% (inactive); in test [8] it was -10.8% (inactive). In addition, the inhibition of aggregation in test [2] is 3.5% (inactive). For the same molecule, the results for the nuclei count in test [2] and in test [3] were 102% and 109%, respectively. The values for the fluorescence slope in test [4] and in test [6] were -0.554 (inactive) and 0.00715 (inactive), respectively. Further, the NADPH fluorescence slope in test [5] is -5.5e-05 (inactive).

For `COc1ccc(S(=O)(=O)N2CCN(C3CCCCCCC3)CC2)cc1`, the cell count in test [1] came to 360. Besides, the inhibition in test [1] was 2% (inactive); in test [3], -8.4% (inactive); in test [7] it was 16.2% (inactive); in test [8], 24.3% (inactive). Besides, the inhibition of aggregation in test [2] was 5.1% (inactive). Further, the nuclei count in test [2] was 105%; in test [3], 108%. The results for the fluorescence slope in test [4] and in test [6] were -0.533 (inactive) and 0.00334 (inactive), respectively. For the same molecule, the NADPH fluorescence slope in test [5] is -5.6e-05 (inactive).

For the molecule `CCOC(=O)c1nnn(-c2nonc2NC(C)=O)c1C`, in test [1], the cell count amounted to 323. In addition, the inhibition in test [1] is 6.5% (inactive); in test [3], -39.1% (inactive); in test [7], 17.3% (inactive); in test [8], 14% (inactive). Also, in test [2], the inhibition of aggregation was -14.1% (inactive). Moreover, the nuclei count in test [2] came out at 98.9%; in test [3], 93.3%. The fluorescence slope was -0.58 (inactive) in test [4] and 0.00665 (inactive) in test [6]. The NADPH fluorescence slope in test [5] was -1.6e-05 (inactive).

As for `CCS(=O)(=O)N1CCC(C(=O)NCc2cccs2)CC1`, in test [1], the cell count worked out at 683. Moreover, the inhibition in test [1] was -5.9% (inactive); in test [3], -111% (inactive); in test [7], 5.97% (inactive); in test [8] it was 13.7% (inactive). Besides, the inhibition of aggregation in test [2] was 12.4% (inactive). The nuclei count in test [2] is 77.5%; in test [3], 102%. Moreover, the fluorescence slope was -0.549 (inactive) in test [4] and 0.00636 (inactive) in test [6]. Also, the NADPH fluorescence slope in test [5] was -2e-05 (inactive).

Turning to `CC1CC(C)CN(CCCNC(=O)COc2cc(=O)n(C)c3ccccc23)C1` (stereo not drawn), the cell count in test [1] stood at 347. The inhibition was 3.3% (inactive) in test [1], -10.4% (inactive) in test [3], 11.3% (inactive) in test [7] and 36.3% (inactive) in test [8]. Also, the inhibition of aggregation in test [2] is -17.3% (inactive). Further, the nuclei count in test [2] is 99%; in test [3] it was 122%. Also, the fluorescence slope is -0.408 (inactive) in test [4] and 0.00505 (inactive) in test [6]. Further, the NADPH fluorescence slope in test [5] was -7e-05 (inactive).

Take `O=C1CC(c2ccco2)CC(O)=C1C=NCCN1CCNCC1` (stereo not drawn): in test [1], the cell count was 315. Moreover, the inhibition in test [1] was -8.1% (inactive); in test [3], -35% (inactive); in test [7], 22.6% (inactive); in test [8] it was 31.6% (inactive). Also, in test [2], the inhibition of aggregation is -0.5% (inactive). Further, the results for the nuclei count in test [2] and in test [3] were 114% and 122%, respectively. The fluorescence slope is -0.595 (inactive) in test [4] and 0.00594 (inactive) in test [6]. In test [5], the NADPH fluorescence slope is 9e-06 (inactive).

Take `NC(=O)SCC(=O)Nc1cccc(Cl)c1`: the cell count in test [1] was 449. The inhibition in test [1] is -0.5% (inactive); in test [3], -267% (inactive); in test [7] it was 18.6% (inactive); in test [8] it was 15.3% (inactive). The inhibition of aggregation in test [2] was -7.6% (inactive). The nuclei count in test [2] worked out at 119%; in test [3] it was 132%. In addition, the fluorescence slope is -0.576 (inactive) in test [4] and 0.00648 (inactive) in test [6]. Further, the NADPH fluorescence slope in test [5] was -1.5e-06 (inactive).
